# Test results taken from paper PMC4475435 (Clinical therapeutics, 2015).
# Read-outs that look alike come from different tables or passages of the source. Marks after values point to notes of the source that are not given here.
# Legend:
# [1] = cited from earlier work
# [2] = Population-based PK model; format: in vivo, human
# Summary of the method: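 Matched case-control: overweight/obese children (≥85th percentile, CDC charts) vs normal-weight controls matched on age (±1 y), SCr (±0.4 mg/dL), nephrotoxic co-medication and ICU stay; 389 serum levels, mostly drawn after third dose, with full dosing history. One-compartment first-order model, FOCE with interaction; age and SCr on CL; weight on Vd, weight^0.75 on CL; MAP Bayesian POSTHOC individual estimates; 1000-replicate bootstrap 95% CIs.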
# [3] = weight used: Weight, cited from earlier work
# [4] = 4 normal-weight adults (Weight <115% IW), 25–30 y, weight used: Weight, SD
# [5] = 6 morbidly obese adults (Weight >190% IW), 27–37 y, weight used: Weight, SD
# [6] = 6 morbidly obese adults, 27–37 y, weight used: IW, SD
# [7] = 24 morbidly obese adults (Weight >190% IW), 41 (7) y, weight used: Weight, SD
# [8] = 24 morbidly obese adults, weight used: IW, SD
# [9] = 24 normal-weight adults, weight used: IW, SD
# [10] = bootstrap analysis of 1000 replicates
# [11] = obese and overweight children compared with those with normal weight
# [12] = overweight/obese cases versus normal-weight controls, 87 matched pairs
# [13] = 18 overweight children, age 5, 0.5–18 y
smiles,measurement,setting,value
CN[C@H](CC(C)C)C(=O)N[C@H]1C(=O)N[C@@H](CC(N)=O)C(=O)N[C@H]2C(=O)N[C@H]3C(=O)N[C@H](C(=O)N[C@H](C(=O)O)c4cc(O)cc(O)c4-c4cc3ccc4O)[C@H](O)c3ccc(c(Cl)c3)Oc3cc2cc(c3O[C@@H]2O[C@H](CO)[C@@H](O)[C@H](O)[C@H]2O[C@H]2C[C@](C)(N)[C@H](O)[C@H](C)O2)Oc2ccc(cc2Cl)[C@H]1O [vancomycin],"Clearance, Mean (SD) or Median (Range)",[1]; [4],0.065 (0.004) L/kg/h
same,"Vd, Mean (SD) or Median (Range)",[1]; [4],0.39 (0.06) L/kg
same,"Clearance, Mean (SD) or Median (Range)",[1]; [5],0.066 (0.01) L/kg/h
same,"Vd, Mean (SD) or Median (Range)",[1]; [5],0.26 (0.03) L/kg
same,"Clearance, Mean (SD) or Median (Range)",[1]; [6],0.174 (0.04) L/kg/h
same,"Vd, Mean (SD) or Median (Range)",[1]; [6],0.68 (0.07) L/kg
same,"Clearance, Mean (SD) or Median (Range)",[1]; [7],0.072 (0.012) L/kg/h
same,"Vd, Mean (SD) or Median (Range)",[1]; [7],0.32 (0.05) L/kg
same,"Clearance, Mean (SD) or Median (Range)",[1]; [8],0.186 (0.042) L/kg/h
same,"Vd, Mean (SD) or Median (Range)",[1]; [8],0.83 (0.08) L/kg
same,"Clearance, Mean (SD) or Median (Range)",[1]; [9],0.06 (0.024) L/kg/h
same,"Vd, Mean (SD) or Median (Range)",[1]; [9],0.64 (0.26) L/kg
same,"Vd, Mean (SD) or Median (Range)","[1]; 37 underweight adults (Weight <80% IW), weight used: IW, 95% CI 0.55–0.68",0.62 (0.55–0.68 ^‡) L/kg
same,"Clearance, Mean (SD) or Median (Range)","[1]; 107 obese adults (Weight >120% LBM), weight used: Weight, range of means",0.0366–0.051 ^† L/kg/h
same,"Vd, Mean (SD) or Median (Range)","[1]; 108 obese adults (Weight >130% IW), weight used: IW, 95% CI 0.82–0.97",0.89 (0.82–0.97 ^‡) L/kg
same,"Vd, Mean (SD) or Median (Range)","[1]; 108 obese adults (Weight >130% IW), weight used: Weight, 95% CI 0.52–0.59",0.56 (0.52–0.59 ^‡) L/kg
same,"θ1, Median Bootstrap Estimate (95% CI)",[2]; [10],0.572 (0.514–0.632)
same,"θ2, Median Bootstrap Estimate (95% CI)",[2]; [10],0.285 (0.268–0.304)
same,"θ3, Median Bootstrap Estimate (95% CI)",[2]; [10],0.291 (0.165–0.395)
same,"θ4, Median Bootstrap Estimate (95% CI)",[2]; [10],0.742 (0.194–1.263)
same,"θ1, population estimate: Vd (L) = θ1 × Weight (kg)","[2]; final population PK model, 174 participants, 389 concentrations",0.574
same,decrease of weight-adjusted CL,[2]; [11],10.8%
same,decrease of weight-adjusted Vd,[2]; [11],2.2%
same,"mean CL, based on weight, for cases lower than controls by",[2]; [12],0.233 mL/min/kg
same,"mean Vd, based on weight, for cases lower than controls by",[2]; [12],0.012 L/kg
same,"Clearance, Mean (SD) or Median (Range)",[3]; 13 underweight children,0.18 (0.09) L/kg/h
same,"Vd, Mean (SD) or Median (Range)",[3]; 13 underweight children,0.97 (0.54) L/kg
same,"Clearance, Mean (SD) or Median (Range)",[3]; [13],0.16 (0.05) L/kg/h
same,"Vd, Mean (SD) or Median (Range)",[3]; [13],0.81 (0.37) L/kg
same,"Clearance, Mean (SD) or Median (Range)",[3]; 31 normal-weight children,0.2 (0.08) L/kg/h
same,"Vd, Mean (SD) or Median (Range)",[3]; 31 normal-weight children,1 (0.35) L/kg
